Measured values reported in ChEMBL document CHEMBL3616378 (J Med Chem, 2015).
pEC50, pIC50, pKi: −log10 of the molar value.

Legend:
[1] = target: T1, Metabotropic glutamate receptor 2 (Homo sapiens, UniProt Q14416); test: Antagonist activity at human recombinant mGlu2 receptor expressed in AV12 cells assessed as inhibition of glutamate-stimulated Ca2+ mobilization after 1 hr by FLIPR assay; assay type: functional, cell-based
In short: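 AV12 cells stably co-expressing rat EAAT1, Gα15 and human mGlu2 (Bmax 1.35 pmol/mg), plated 85K/well 24 h ahead in medium with 250 µM L-glutamine. Compounds were dissolved from 10 mM stocks in 0.1N NaOH and run as 10-point 3-fold series. Fluo-3 AM Ca2+ transients were read by FLIPR. Read-out was % inhibition of the EC90 glutamate response, with relative IC50 from a four-parameter logistic fit.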

[2] = target: T1, Metabotropic glutamate receptor 2; test: Agonist activity at human recombinant mGlu2 receptor expressed in AV12 cells assessed as stimulation of Ca2+ mobilization after 1 hr by FLIPR assay; assay type: functional, cell-based
[3] = target: T1, Metabotropic glutamate receptor 2; test: Displacement of [3H]-459477 from human recombinant mGlu2 receptor expressed in AV12 cells after 90 mins by liquid scintillation counting; assay type: cell-based
[4] = target: T2, Metabotropic glutamate receptor 3 (Homo sapiens, UniProt Q14832); test: Antagonist activity at human recombinant mGlu3 receptor expressed in AV12 cells assessed as reversal of DCG-4-inhibited, forskolin-stimulated cAMP production after 1 hr by fluorescence assay; assay type: functional, cell-based
T2 sequence (Q14832 whole entry): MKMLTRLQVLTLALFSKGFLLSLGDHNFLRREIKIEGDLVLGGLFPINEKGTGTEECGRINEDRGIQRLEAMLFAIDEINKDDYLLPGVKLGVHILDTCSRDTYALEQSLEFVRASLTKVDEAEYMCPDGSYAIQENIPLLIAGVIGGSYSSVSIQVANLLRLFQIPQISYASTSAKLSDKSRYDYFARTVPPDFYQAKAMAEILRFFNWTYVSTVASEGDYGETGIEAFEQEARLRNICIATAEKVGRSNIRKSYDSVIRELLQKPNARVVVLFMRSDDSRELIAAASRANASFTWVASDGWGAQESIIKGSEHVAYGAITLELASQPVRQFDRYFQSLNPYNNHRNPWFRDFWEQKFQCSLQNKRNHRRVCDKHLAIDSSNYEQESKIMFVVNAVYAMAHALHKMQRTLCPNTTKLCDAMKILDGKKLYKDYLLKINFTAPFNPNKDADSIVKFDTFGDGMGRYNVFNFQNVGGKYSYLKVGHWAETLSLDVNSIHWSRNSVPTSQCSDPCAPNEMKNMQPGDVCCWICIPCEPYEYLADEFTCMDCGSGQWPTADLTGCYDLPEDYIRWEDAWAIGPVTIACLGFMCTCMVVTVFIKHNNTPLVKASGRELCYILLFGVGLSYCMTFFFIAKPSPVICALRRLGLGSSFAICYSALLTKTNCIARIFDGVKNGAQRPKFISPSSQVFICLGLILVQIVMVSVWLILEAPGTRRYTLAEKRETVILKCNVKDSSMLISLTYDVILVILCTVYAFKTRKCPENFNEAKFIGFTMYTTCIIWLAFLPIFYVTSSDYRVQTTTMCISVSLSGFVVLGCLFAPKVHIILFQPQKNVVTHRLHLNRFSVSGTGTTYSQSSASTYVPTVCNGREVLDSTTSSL

[5] = target: T2, Metabotropic glutamate receptor 3; test: Displacement of [3H]-459477 from human recombinant mGlu3 receptor expressed in AV12 cells after 90 mins by liquid scintillation counting; assay type: cell-based
[6] = target: T2, Metabotropic glutamate receptor 3; test: Agonist activity at human recombinant mGlu3 receptor expressed in AV12 cells assessed as stimulation of Ca2+ mobilization after 1.5 hrs by FLIPR assay; assay type: functional, cell-based
[7] = target: T2, Metabotropic glutamate receptor 3; test: Agonist activity at human recombinant mGlu3 receptor expressed in AV12 cells assessed as inhibition of forskolin-stimulated cAMP production after 1 hr by fluorescence assay; assay type: functional, cell-based
[8] = target: T2, Metabotropic glutamate receptor 3; test: Antagonist activity at human recombinant mGlu3 receptor expressed in AV12 cells assessed as inhibition of glutamate-stimulated Ca2+ mobilization after 1.5 hrs by FLIPR assay; assay type: functional, cell-based
[9] = target: T1, Metabotropic glutamate receptor 2; test: Antagonist activity at human recombinant mGlu2 receptor expressed in AV12 cells assessed as reversal of DCG-4-inhibited, forskolin-stimulated cAMP production after 1 hr by fluorescence assay; assay type: functional, cell-based
[10] = target: T1, Metabotropic glutamate receptor 2; test: Agonist activity at human recombinant mGlu2 receptor expressed in AV12 cells assessed as inhibition of forskolin-stimulated cAMP production after 20 min by fluorescence assay
[11] = target: T2, Metabotropic glutamate receptor 3; test: Agonist activity at wild type human recombinant mGlu3 receptor expressed in AV12 cells assessed as stimulation of Ca2+ mobilization after 1 hr by FLIPR assay; assay type: functional, cell-based
[12] = target: Metabotropic glutamate receptor 3 (Homo sapiens, UniProt Q14832, D279E/Q306L); test: Agonist activity at human recombinant mGlu3 receptor D279E and Q306L mutant expressed in AV12 cells assessed as stimulation of Ca2+ mobilization after 1 hr by FLIPR assay; assay type: functional, cell-based
Sequence of Metabotropic glutamate receptor 3 (Homo sapiens, UniProt Q14832, D279E/Q306L) (Q14832 23-879 D279E/Q306L limits assumed): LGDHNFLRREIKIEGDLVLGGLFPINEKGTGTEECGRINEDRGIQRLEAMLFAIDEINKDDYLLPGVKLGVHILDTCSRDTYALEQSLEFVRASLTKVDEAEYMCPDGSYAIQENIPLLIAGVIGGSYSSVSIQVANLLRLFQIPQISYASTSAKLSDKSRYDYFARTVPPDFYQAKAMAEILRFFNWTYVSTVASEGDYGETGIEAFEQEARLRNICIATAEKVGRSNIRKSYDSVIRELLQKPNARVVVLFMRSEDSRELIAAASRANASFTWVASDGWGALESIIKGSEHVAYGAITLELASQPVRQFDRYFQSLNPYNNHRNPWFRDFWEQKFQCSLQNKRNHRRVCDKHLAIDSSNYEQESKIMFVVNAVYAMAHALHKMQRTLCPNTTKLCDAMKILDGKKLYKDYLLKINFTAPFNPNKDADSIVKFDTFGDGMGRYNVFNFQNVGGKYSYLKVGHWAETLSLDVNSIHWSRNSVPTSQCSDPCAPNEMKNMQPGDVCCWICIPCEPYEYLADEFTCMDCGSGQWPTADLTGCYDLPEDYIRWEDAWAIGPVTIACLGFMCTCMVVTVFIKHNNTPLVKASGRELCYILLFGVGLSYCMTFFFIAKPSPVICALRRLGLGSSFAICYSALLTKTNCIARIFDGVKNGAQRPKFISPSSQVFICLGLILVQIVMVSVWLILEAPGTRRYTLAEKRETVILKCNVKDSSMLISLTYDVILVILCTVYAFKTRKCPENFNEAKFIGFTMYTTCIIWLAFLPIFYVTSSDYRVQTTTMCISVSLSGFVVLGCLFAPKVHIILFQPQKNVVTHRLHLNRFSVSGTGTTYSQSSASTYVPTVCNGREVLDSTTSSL

[13] = target: Metabotropic glutamate receptor 3 (Homo sapiens, UniProt Q14832, Q306L); test: Agonist activity at human recombinant mGlu3 receptor Q306L mutant expressed in AV12 cells assessed as stimulation of Ca2+ mobilization after 1 hr by FLIPR assay; assay type: functional, cell-based
Sequence of Metabotropic glutamate receptor 3 (Homo sapiens, UniProt Q14832, Q306L) (Q14832 23-879 Q306L limits assumed): as the sequence (Q14832 23-879 D279E/Q306L limits assumed) above, with E257D counted along it

[14] = target: Metabotropic glutamate receptor 3 (Homo sapiens, UniProt Q14832, D279E); test: Agonist activity at human recombinant mGlu3 receptor D279E mutant expressed in AV12 cells assessed as stimulation of Ca2+ mobilization after 1 hr by FLIPR assay; assay type: functional, cell-based
Sequence of Metabotropic glutamate receptor 3 (Homo sapiens, UniProt Q14832, D279E) (Q14832 23-879 D279E limits assumed): as the sequence (Q14832 23-879 D279E/Q306L limits assumed) above, with L284Q counted along it

T1 sequence (Q14416 whole entry): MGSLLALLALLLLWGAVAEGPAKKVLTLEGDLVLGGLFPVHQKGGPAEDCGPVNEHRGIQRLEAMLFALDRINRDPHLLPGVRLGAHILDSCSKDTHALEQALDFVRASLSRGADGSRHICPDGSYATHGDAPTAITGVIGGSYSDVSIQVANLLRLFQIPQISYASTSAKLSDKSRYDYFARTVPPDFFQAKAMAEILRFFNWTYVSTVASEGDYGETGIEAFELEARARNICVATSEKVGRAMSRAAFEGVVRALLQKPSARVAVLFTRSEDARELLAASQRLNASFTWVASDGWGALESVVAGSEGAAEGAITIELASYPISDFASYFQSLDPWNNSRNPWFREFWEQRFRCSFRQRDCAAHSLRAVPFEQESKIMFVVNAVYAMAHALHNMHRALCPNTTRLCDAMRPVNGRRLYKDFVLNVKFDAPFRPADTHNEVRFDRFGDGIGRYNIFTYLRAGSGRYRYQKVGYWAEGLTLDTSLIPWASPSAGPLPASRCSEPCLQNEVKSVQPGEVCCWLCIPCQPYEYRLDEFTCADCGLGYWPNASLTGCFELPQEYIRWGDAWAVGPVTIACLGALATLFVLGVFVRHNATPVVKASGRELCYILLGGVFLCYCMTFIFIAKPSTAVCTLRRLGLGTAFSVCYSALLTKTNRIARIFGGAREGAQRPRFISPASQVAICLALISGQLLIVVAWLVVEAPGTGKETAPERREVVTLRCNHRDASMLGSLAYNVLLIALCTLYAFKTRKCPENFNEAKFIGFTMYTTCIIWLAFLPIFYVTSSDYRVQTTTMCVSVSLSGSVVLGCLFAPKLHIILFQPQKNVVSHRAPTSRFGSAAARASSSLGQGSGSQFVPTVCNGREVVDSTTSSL

Row | Structure (SMILES) | pIC50 [1] | pEC50 [2] | pKi [3] | pIC50 [4] | pKi [5] | pEC50 [6] | pEC50 [7] | pIC50 [8] | pIC50 [9] | pEC50 [10] | pEC50 [11] | pEC50 [12] | pEC50 [13] | pEC50 [14]
1 | N[C@@]1(C(=O)O)C[C@@H](Sc2ccccc2)[C@H]2[C@H](C(=O)O)[C@H]21 | < 4.90 | < 4.90 | 6.38 | 5.97 | 6.86 | < 4.60 | < 4.60 | 5.11 |  |  |  |  |  | 
2 | N[C@@]1(C(=O)O)C[C@H](Sc2ccccc2)[C@H]2[C@H](C(=O)O)[C@H]21 | < 4.90 | < 4.60 | 5.91 |  | 6.57 | < 5.30 | < 4.60 | 5.17 | 4.82 |  |  |  |  | 
3 | Cc1nnc(S[C@@H]2C[C@@](N)(C(=O)O)[C@@H]3[C@@H](C(=O)O)[C@@H]32)[nH]1 |  | 7.40 | 6.92 |  | 7.20 | 6.98 | 6.99 |  |  | 7.98 |  |  |  | 
4 | N[C@@]1(C(=O)O)C[C@@H](Sc2nnc(C(F)(F)F)[nH]2)[C@H]2[C@H](C(=O)O)[C@H]21 |  |  |  | 6.28 | 7.25 | 7.09 | 7.10 |  |  |  |  |  |  | 
5 | N[C@@]1(C(=O)O)C[C@@H](Sc2nnc(C(F)F)[nH]2)[C@H]2[C@H](C(=O)O)[C@H]21 |  | 7.27 | 7.02 | 6.34 | 7.20 | < 4.60 | 7.11 | 6.81 |  | 7.93 |  |  |  | 
6 | Nc1nnc(S[C@@H]2C[C@@](N)(C(=O)O)[C@@H]3[C@@H](C(=O)O)[C@@H]32)[nH]1 |  | 7.89 | 7.17 |  | 7.23 | < 4.60 | 7.13 | 7.02 |  | 8.35 |  |  |  | 
7 | CC(C)c1nnc(S[C@@H]2C[C@@](N)(C(=O)O)[C@@H]3[C@@H](C(=O)O)[C@@H]32)[nH]1 |  | 7.06 | 6.58 | 6.07 | 6.80 | < 4.60 | 6.55 | < 4.90 |  | 7.78 |  |  |  | 
8 | N[C@@]1(C(=O)O)C[C@@H](Sc2c[nH]nn2)[C@H]2[C@H](C(=O)O)[C@H]21 |  |  | 6.85 | 5.62 | 6.59 | < 4.60 | 6.63 | 5.26 |  | 7.91 |  |  |  | 
9 | N[C@@]1(C(=O)O)C[C@H](Sc2nnc[nH]2)[C@H]2[C@H](C(=O)O)[C@H]21 |  |  | 7.22 | 5.37 | 6.90 | < 4.60 | 6.64 | 5.51 |  | 7.95 |  |  |  | 
10 | Cc1nnc(S[C@H]2C[C@@](N)(C(=O)O)[C@@H]3[C@@H](C(=O)O)[C@@H]32)[nH]1 |  | 6.84 | 6.77 |  | 7.10 | < 4.60 | 7.02 | 5.44 |  | 7.35 |  |  |  | 
11 | N[C@@]1(C(=O)O)C[C@H](Sc2n[nH]c(C(F)(F)F)n2)[C@H]2[C@H](C(=O)O)[C@H]21 |  |  |  |  | 7.37 | < 4.60 | 7.52 | 6.20 |  |  |  |  |  | 
12 | N[C@@]1(C(=O)O)C[C@H](Sc2nnc(C(F)F)[nH]2)[C@H]2[C@H](C(=O)O)[C@H]21 |  | 8.20 | 7.87 |  | 7.24 | < 4.60 | 7.56 | 6.61 |  | 9.24 |  |  |  | 
13 | Nc1nnc(S[C@H]2C[C@@](N)(C(=O)O)[C@@H]3[C@@H](C(=O)O)[C@@H]32)[nH]1 |  | 7.70 | 7.56 |  | 7.16 | < 4.60 | 6.95 | 5.41 |  | 8.19 |  |  |  | 
14 | CC(C)c1nc(S[C@H]2C[C@@](N)(C(=O)O)[C@@H]3[C@@H](C(=O)O)[C@@H]32)n[nH]1 |  | 6.62 | 6.47 |  | 7.08 | < 4.60 | 7.11 | 5.63 |  | 7.13 |  |  |  | 
15 | N[C@@]1(C(=O)O)C[C@H](Sc2c[nH]nn2)[C@H]2[C@H](C(=O)O)[C@H]21 |  | 7.72 | 6.95 |  | 7.19 | < 4.60 | 7.03 | 5.55 |  | 8.28 |  |  |  | 
16 | N[C@@]1(C(=O)O)CC[C@H]2[C@H](C(=O)O)[C@H]21 |  | 7.46 | 7.14 |  | 6.97 | 6.85 | 7.55 |  |  | 8.15 |  |  |  | 
17 | N[C@@H](CCC(=O)O)C(=O)O [GLUTAMIC ACID] |  |  |  |  |  |  |  |  |  |  | 6.00 | 5.29 | 5.83 | 5.38
